In ChEMBL document CHEMBL1772969, “Synthesis, structure-activity relationship, and antimalarial activity of ureas and thioureas of 15-membered azalides” (J Med Chem, 2011):

Tests used:
[1] = tested on: Plasmodium falciparum; test: Antimalarial activity against multidrug-resistant Plasmodium falciparum TM91C235 after 48 hrs by [3H]hypoxanthine incorporation assay; format: functional, organism-based
Procedure, shortened: (§1)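 [3H]hypoxanthine incorporation assay (Desjardins method, Milhous modification) with 48 h drug exposure. Compounds and controls were 2-fold diluted across 11 concentrations. IC50 was fitted by nonlinear logistic dose-response. Values are averaged where multiple results were generated, with relative errors usually <30%.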

[2] = Half life in human liver microsomes at 1 uM by LCMS analysis; format: ADME, Microsome
Procedure, shortened: (§2)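 Compound at 1 μM final with 0.5 mg/mL pooled human or mouse liver microsomes, 1.3 mM NADP, 3.3 mM MgCl₂, 0.1 M PBS pH 7.4. Reaction started with 1 U/mL G6PD, shaken at 37 °C. Aliquots quenched with cold acetonitrile at 0, 10, 20, 30 and 60 min and quantified by LCMS. t₁/₂ taken from log plot of total ion chromatogram area remaining.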

[3] = Half life in mouse liver microsomes at 1 uM by LCMS analysis; format: ADME, Microsome; procedure, shortened: as §2
[4] = tested on: Plasmodium falciparum; test: Antimalarial activity against chloroquine/pyrimethamine-resistant Plasmodium falciparum W2 after 48 hrs by [3H]hypoxanthine incorporation assay; format: functional, organism-based; procedure, shortened: as §1
[5] = tested on: HepG2; test: Cytotoxicity against human HepG2 cells after 1 to 4 hrs by MTS assay; format: cell-based
Procedure, shortened: (§3)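 HepG2 and THP-1 cells grown in RPMI 1640 with 10% FBS at 37 °C, 5% CO₂, and passaged twice weekly. Compounds applied as continuous exposure. Viability read by MTS reagent, 1–4 h incubation, absorbance at 490 nm; IC₅₀ derived.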

[6] = tested on: Plasmodium falciparum; test: Antimalarial activity against chloroquine-sensitive Plasmodium falciparum D6 after 48 hrs by [3H]hypoxanthine incorporation assay; format: functional, organism-based; procedure, shortened: as §1
[7] = tested on: THP-1; test: Cytotoxicity against human THP1 cells after 1 to 4 hrs by MTS assay; format: cell-based; procedure, shortened: as §3

SMILES	IC50 [1] [nM]	half-life at 1 µM [2] [h]	half-life at 1 µM [3] [h]	IC50 [4] [nM]	IC50 [5] [nM]	IC50 [6] [nM]	IC50 [7] [nM]
CC[C@H]1OC(=O)[C@H](C)[C@@H](O[C@H]2C[C@@](C)(OC)[C@@H](O)[C@H](C)O2)[C@H](C)[C@@H](O[C@@H]2O[C@H](C)C[C@H](N(C)C)[C@H]2O)[C@](C)(O)C[C@@H](C)CN(CCNC(=S)NCCCc2ccccc2)[C@H](C)[C@@H](O)[C@]1(C)O	82	> 2	> 2	52	8000	182	5000
CC[C@H]1OC(=O)[C@H](C)[C@@H](O[C@H]2C[C@@](C)(OC)[C@@H](O)[C@H](C)O2)[C@H](C)[C@@H](O[C@@H]2O[C@H](C)C[C@H](N(C)C)[C@H]2O)[C@](C)(O)C[C@@H](C)CN(CCN(CCC#N)C(=S)NCCc2ccccc2)[C@H](C)[C@@H](O)[C@]1(C)O	369	> 2	> 2	64	7000	295	6000
CC[C@H]1OC(=O)[C@H](C)[C@@H](O[C@H]2C[C@@](C)(OC)[C@@H](O)[C@H](C)O2)[C@H](C)[C@@H](O[C@@H]2O[C@H](C)C[C@H](N(C)C)[C@H]2O)[C@](C)(O)C[C@@H](C)CN(CCCNC(=O)NC(C)C)[C@H](C)[C@@H](O)[C@]1(C)O	> 5700	> 2	> 2	> 5700	–	> 1420	–
CC[C@H]1OC(=O)[C@H](C)[C@@H](O[C@H]2C[C@@](C)(OC)[C@@H](O)[C@H](C)O2)[C@H](C)[C@@H](O[C@@H]2O[C@H](C)C[C@H](N(C)C)[C@H]2O)[C@](C)(O)C[C@@H](C)CN(CCCN(CCC#N)C(=O)Nc2cccc3ccccc23)[C@H](C)[C@@H](O)[C@]1(C)O	255	> 2	> 2	1380	–	523	–
CC[C@H]1OC(=O)[C@H](C)[C@@H](O[C@H]2C[C@@](C)(OC)[C@@H](O)[C@H](C)O2)[C@H](C)[C@@H](O[C@@H]2O[C@H](C)C[C@H](N(C)C)[C@H]2O)[C@](C)(O)C[C@@H](C)CN(CCNC(=O)NCCc2ccccc2)[C@H](C)[C@@H](O)[C@]1(C)O	243	> 2	> 2	105	> 50000	546	45000
CC[C@H]1OC(=O)[C@H](C)[C@@H](O[C@H]2C[C@@](C)(OC)[C@@H](O)[C@H](C)O2)[C@H](C)[C@@H](O[C@@H]2O[C@H](C)C[C@H](N(C)C)[C@H]2O)[C@](C)(O)C[C@@H](C)CN(CCNC(=O)NCc2ccccc2)[C@H](C)[C@@H](O)[C@]1(C)O	170	> 2	> 2	287	> 50000	320	35000
CC[C@H]1OC(=O)[C@H](C)[C@@H](O[C@H]2C[C@@](C)(OC)[C@@H](O)[C@H](C)O2)[C@H](C)[C@@H](O[C@@H]2O[C@H](C)C[C@H](N(C)C)[C@H]2O)[C@](C)(O)C[C@@H](C)CN(CCN(CCC#N)C(=O)Nc2ccc3ccccc3c2)[C@H](C)[C@@H](O)[C@]1(C)O	224	> 2	> 2	125	11000	525	13000
CCNC(=O)NCCN1C[C@H](C)C[C@@](C)(O)[C@H](O[C@@H]2O[C@H](C)C[C@H](N(C)C)[C@H]2O)[C@@H](C)[C@H](O[C@H]2C[C@@](C)(OC)[C@@H](O)[C@H](C)O2)[C@@H](C)C(=O)O[C@H](CC)[C@@](C)(O)[C@H](O)[C@H]1C	978	> 2	> 2	4930	–	3620	–
CC[C@H]1OC(=O)[C@H](C)[C@@H](O[C@H]2C[C@@](C)(OC)[C@@H](O)[C@H](C)O2)[C@H](C)[C@@H](O[C@@H]2O[C@H](C)C[C@H](N(C)C)[C@H]2O)[C@](C)(O)C[C@@H](C)CN(CCNC(=O)Nc2ccc3ccccc3c2)[C@H](C)[C@@H](O)[C@]1(C)O	24	> 2	> 2	30	9000	71	5000
CC[C@H]1OC(=O)[C@H](C)[C@@H](O)[C@H](C)[C@@H](O[C@@H]2O[C@H](C)C[C@H](N(C)C)[C@H]2O)[C@](C)(O)C[C@@H](C)CN(CCNC(=O)Nc2ccc3ccccc3c2)[C@H](C)[C@@H](O)[C@]1(C)O	106	> 2	> 2	99	16000	318	8000
CC[C@H]1OC(=O)[C@H](C)[C@@H](O[C@H]2C[C@@](C)(OC)[C@@H](O)[C@H](C)O2)[C@H](C)[C@@H](O[C@@H]2O[C@H](C)C[C@H](N(C)C)[C@H]2O)[C@](C)(O)C[C@@H](C)CN(CCNC(=S)NCCc2ccccc2)[C@H](C)[C@@H](O)[C@]1(C)O	128	> 2	> 2	102	9000	203	4000
CC[C@H]1OC(=O)[C@H](C)[C@@H](O[C@H]2C[C@@](C)(OC)[C@@H](O)[C@H](C)O2)[C@H](C)[C@@H](O[C@@H]2O[C@H](C)C[C@H](N(C)C)[C@H]2O)[C@](C)(O)C[C@@H](C)CN(CCNC(=O)Nc2cccc3ccccc23)[C@H](C)[C@@H](O)[C@]1(C)O	42	> 2	> 2	79	35000	142	14000
CC[C@H]1OC(=O)[C@H](C)[C@@H](O[C@H]2C[C@@](C)(OC)[C@@H](O)[C@H](C)O2)[C@H](C)[C@@H](O[C@@H]2O[C@H](C)C[C@H](N(C)C)[C@H]2O)[C@](C)(O)C[C@@H](C)CN(CCN(CCC(N)=O)C(=O)Nc2ccc3ccccc3c2)[C@H](C)[C@@H](O)[C@]1(C)O	39	> 2	> 2	62	13000	190	7000
CC[C@H]1OC(=O)[C@H](C)[C@@H](O[C@H]2C[C@@](C)(OC)[C@@H](O)[C@H](C)O2)[C@H](C)[C@@H](O[C@@H]2O[C@H](C)C[C@H](N(C)C)[C@H]2O)[C@](C)(O)C[C@@H](C)CN(CCNC(=S)NCc2ccccc2)[C@H](C)[C@@H](O)[C@]1(C)O	106	> 2	> 2	72	14000	109	9000
CCOC(=O)CCN(CCN1C[C@H](C)C[C@@](C)(O)[C@H](O[C@@H]2O[C@H](C)C[C@H](N(C)C)[C@H]2O)[C@@H](C)[C@H](O[C@H]2C[C@@](C)(OC)[C@@H](O)[C@H](C)O2)[C@@H](C)C(=O)O[C@H](CC)[C@@](C)(O)[C@H](O)[C@H]1C)C(=O)Nc1ccc2ccccc2c1	2150	> 2	> 2	207	23000	773	20000
CC[C@H]1OC(=O)[C@H](C)[C@@H](O[C@H]2C[C@@](C)(OC)[C@@H](O)[C@H](C)O2)[C@H](C)[C@@H](O[C@@H]2O[C@H](C)C[C@H](N(C)C)[C@H]2O)[C@](C)(O)C[C@@H](C)CN(CCNC(=S)Nc2ccccc2)[C@H](C)[C@@H](O)[C@]1(C)O	113	> 2	> 2	443	48000	183	16000
CC[C@H]1OC(=O)[C@H](C)[C@@H](O[C@H]2C[C@@](C)(OC)[C@@H](O)[C@H](C)O2)[C@H](C)[C@@H](O[C@@H]2O[C@H](C)C[C@H](N(C)C)[C@H]2O)[C@](C)(O)C[C@@H](C)CN(CCCN(CCC#N)C(=O)Nc2ccc3ccccc3c2)[C@H](C)[C@@H](O)[C@]1(C)O	116	> 2	> 2	178	–	118	–
CC[C@H]1OC(=O)[C@H](C)[C@@H](O[C@H]2C[C@@](C)(OC)[C@@H](O)[C@H](C)O2)[C@H](C)[C@@H](O[C@@H]2O[C@H](C)C[C@H](N(C)C)[C@H]2O)[C@](C)(O)C[C@@H](C)CN(CCCN(CCC#N)C(=O)NC(C)C)[C@H](C)[C@@H](O)[C@]1(C)O	1270	> 2	> 2	> 13400	–	> 13400	–
CC[C@H]1OC(=O)[C@H](C)[C@@H](O[C@H]2C[C@@](C)(OC)[C@@H](O)[C@H](C)O2)[C@H](C)[C@@H](O[C@@H]2O[C@H](C)C[C@H](N(C)C)[C@H]2O)[C@](C)(O)C[C@@H](C)CN(CCNC(=O)NC(C)C)[C@H](C)[C@@H](O)[C@]1(C)O	717	> 2	> 2	2060	–	1400	–
